The source of these data is ChEMBL document CHEMBL4422671, “New Quinolylnitrones for Stroke Therapy: Antioxidant and Neuroprotective ( Z)- N- tert-Butyl-1-(2-chloro-6-methoxyquinolin-3-yl)methanimine Oxide as a New Lead-Compound for Ischemic Stroke Treatment” (J Med Chem, 2019).

Experiment [1] in a line: Antioxidant activity assessed as ABTS radical cation scavenging activity by measuring trolox equivalents at 10 uL after 1 min. In kind it is functional. The procedure, abridged: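 ABTS radical cation made from 2 mM aqueous ABTS plus 0.17 mM potassium persulfate in 20 mM phosphate buffer pH 7.4, kept 12–16 h dark at rt. Diluted with ethanol to A734 0.70, then mixed with 10 μL compound from 10 mM stock. Absorbance read at rt 1 min after mixing. Trolox as standard.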

Experiment [2] relates to Primary neuron. The experiment can be described thus: Neuroprotective activity against oxygen-glucose deprivation-induced cell death in Sprague-Dawley rat primary neuronal cells assessed as increase in cell viability at 10 uM pretreated for 24 hrs followed by OGD challenge for 4 hrs and measured after 24 hrs of recovery period post OGD measured by MTT assay. In kind it is functional, cell-based. The procedure, abridged:
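Rat cortical neuron cultures (E16–17 Sprague-Dawley, 6–7 days in vitro) treated with compound (1–250 µM range) 24 h before 4 h OGD at <0.1% O2, 37 °C. Cells then recovered 24 h under normoxia with glucose. Viability by MTT absorbance at 595/690 nm, relative to untreated control.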

Experiment [3] is described as follows: Neuroprotective activity against oxygen-glucose deprivation-induced cell death in Sprague-Dawley rat primary neuronal cells assessed as cell viability at 100 uM treated at onset of recovery period and measured at 24 hrs of recovery by MTT assay relative to control. In kind it is functional. The following applies: Primary neuron, read-out: Activity. The procedure, abridged: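 Rat cortical neurons from E16–17 Sprague-Dawley embryos, used at 6–7 days in serum-free medium. OGD: glucose-free medium bubbled with 95% N2/5% CO2, <0.1% O2, 6.5% CO2, 37 °C, 4 h. Compound added at start of 24 h normoxic recovery. Viability by MTT (0.2 mg/mL, 1.5 h), lysis with HCl/SDS, read at 595/690 nm, relative to 100% control. Four to eight culture batches, each in quadruplicate.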
In general terms: Formazan colour is commonly taken as a measure of viable cells.

A short description of experiment [4]: Antioxidant activity assessed as inhibition of linoleic acid peroxidation activity at 10 uL. Also noted: scale not given: the % may be the effect or the level left. In kind it is functional. The procedure, abridged: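 AAPH-initiated peroxidation of sodium linoleate dispersion (16 mM, 10 μL) in 0.05 M phosphate buffer pH 7.4 at 37 °C under air. Initiator was 50 μL of 40 mM AAPH, with 10 μL compound added. Conjugated diene hydroperoxide followed at 234 nm. Trolox as reference.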

Experiment [5] concerns Primary neuron. The experiment in a line: Neuroprotective activity against oxygen-glucose deprivation-induced ischemia in Sprague-Dawley rat primary neuronal cells assessed as reduction in lipid peroxidation at 10 to 250 uM measured after 4 hrs of recovery post OGD by fluorometric assay. In kind it is functional, cell-based.
A further experiment has as its system Mus musculus. The experiment can be described thus: Neuroprotective activity in C57BL/6 mouse model of transient middle cerebral artery occlusion-induced ttransient focal cerebral ischemia assessed decrease in motor deficit at 2 mg/kg, ip measured after 24 hrs post dose by grip strength Test. In kind it is functional, organism-based. The procedure, abridged: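 Male C57BL/6 mice (9–12 weeks) under isoflurane. Distal MCA compressed 60 min with a needle, occlusion confirmed by laser-Doppler; buprenorphine given sc. Compound given ip at reperfusion onset. Grip strength recorded at 24 and 48 h versus presurgery. Infarct area/volume measured at 48 h from TTC-stained 1 mm coronal sections. n = 8 per group.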

Experiment [6] can be described thus: Antioxidant activity assessed as DPPH free radical scavenging activity at 0.1 mM measured after 20 to 60 mins. In kind it is functional. The procedure, abridged:
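DPPH 0.1 mM in absolute ethanol with compound at 0.1 mM final (from DMSO). Absorbance at 517 nm recorded after 20 and 60 min at rt. NDGA as standard.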
On the technique in general: DPPH is a stable violet radical that fades when it is reduced.

SMILES strings stand for the structures. The source made the active and inactive calls. The calls are words filed in the database; no cut-off is given here.

For the compound `COc1ccc2nc(Cl)c(/C=[N+](\[O-])C(C)(C)C)cc2c1`, the figures for the Activity in experiment [1], in experiment [4] and in experiment [6] were 7%, 22% and 4%, respectively. Moreover, the outcome in the experiment with Primary neuron [2], in the experiment on Primary neuron [5] and in the experiment with Mus musculus was Active. In addition, the viability at 100 µM in experiment [3] is 77.1%.
